Laboratory results as given in ChEMBL document CHEMBL6134765, “Rapid identification of novel indolylarylsulfone derivatives as potent HIV-1 NNRTIs via miniaturized CuAAC click-chemistry-based combinatorial libraries” (RSC Med Chem, 2025).
pEC50: −log10 of the molar value. Each block holds one compound with its values, some of them ahead of it.

Key:
[1] = test system: Human immunodeficiency virus 1; test: Antiviral activity against HIV-1 harboring K103N mutant infected in human MT4 cells assessed as inhibition of virus induced cytotoxicity incubated for 5 days by spectrophometry based MTT assay; format: functional, organism-based; conditions: Human immunodeficiency virus 1, MT4, 120 h
How it was run: (§1)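 MT-4 cells (from Dr. N. Yamamoto, Yamaguchi University) infected with single-mutant (L100I, K103N, Y181C, Y188L, E138K) or double-mutant (F227L/V106A; RES056 = K103N/Y181C) HIV-1 strains. Protection against virus-induced cytotoxicity was read by the MTT method. EC50 is the concentration giving 50% protection of the cell cultures.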

[2] = test system: Human immunodeficiency virus 2; test: Antiviral activity against HIV-2 ROD infected in human MT4 cells incubated for 5 days by spectrophotometry based MTT assay; format: functional, organism-based; conditions: Human immunodeficiency virus 2, ROD, MT4, 120 h
How it was run: (§2)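 MTT protection assay in MT-4 cells infected with HIV-1 IIIB or HIV-2 ROD. EC50 is the compound concentration giving 50% protection of the cultures against virus-induced cytotoxicity.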

[3] = test system: Human immunodeficiency virus 1; test: Antiviral activity against HIV-1 harboring E138K mutant infected in human MT4 cells assessed as inhibition of virus induced cytotoxicity incubated for 5 days by spectrophometry based MTT assay; format: functional, organism-based; conditions: Human immunodeficiency virus 1, MT4, 120 h; how it was run: as §1
[4] = test system: Human immunodeficiency virus 1; test: Antiviral activity against HIV-1 harboring L100I mutant infected in human MT4 cells assessed as inhibition of virus induced cytotoxicity incubated for 5 days by spectrophometry based MTT assay; format: functional, organism-based; conditions: Human immunodeficiency virus 1, MT4, 120 h; how it was run: as §1
[5] = test system: Human immunodeficiency virus 1; test: Antiviral activity against HIV-1 harboring Y188L mutant infected in human MT4 cells assessed as inhibition of virus induced cytotoxicity incubated for 5 days by spectrophometry based MTT assay; format: functional, organism-based; conditions: Human immunodeficiency virus 1, MT4, 120 h; how it was run: as §1
[6] = test system: Human immunodeficiency virus 1; test: Antiviral activity against HIV-1 harboring F227L/V106A double mutant infected in human MT4 cells assessed as inhibition of virus induced cytotoxicity incubated for 5 days by spectrophometry based MTT assay; format: functional, organism-based; conditions: Human immunodeficiency virus 1, MT4, 120 h; how it was run: as §1
[7] = Selectivity index, ratio of CC50 for cytotoxicity against human MT4 cells to EC50 for antiviral activity against wild-type HIV-1 IIIB infected in human MT4 cells; format: toxicity, cell-based; conditions: read-out: Ratio CC50/EC50
How it was run: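 Selectivity index is calculated as CC50 (mock-infected MT-4, MTT) divided by EC50 (HIV-1 IIIB protection of MT-4, MTT).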

[8] = test system: Human immunodeficiency virus 1; test: Antiviral activity against wild-type HIV-1 IIIB infected in human MT4 cells incubated for 5 days by spectrophometry based MTT assay; format: functional, organism-based; conditions: Human immunodeficiency virus 1, IIIB, MT4, 120 h; how it was run: as §2
[9] = test system: Human immunodeficiency virus 1; test: Antiviral activity against HIV-1 harboring Y181C mutant infected in human MT4 cells assessed as inhibition of virus induced cytotoxicity incubated for 5 days by spectrophometry based MTT assay; format: functional, organism-based; conditions: Human immunodeficiency virus 1, MT4, 120 h; how it was run: as §1
[10] = test system: Human immunodeficiency virus 1; test: Antiviral activity against HIV-1 harboring RES056 mutant infected in human MT4 cells assessed as inhibition of virus induced cytotoxicity incubated for 5 days by spectrophometry based MTT assay; format: functional, organism-based; conditions: Human immunodeficiency virus 1, MT4, 120 h; how it was run: as §1
[11] = target: Human immunodeficiency virus type 1 reverse transcriptase (Human immunodeficiency virus 1) (UniProt Q72547); test: Inhibition of recombinant HIV-1 reverse transcriptase at 0.66 mM incubated for 1 hr by ELISA relative to control
How it was run: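 Each library compound was tested directly as the crude click mixture (diluted in DMSO to 2 mM per well) against HIV-1 RT at 0.66 mM, using an ELISA-based RT kit following the kit protocol. Blank controls held DMSO, TBTA, CuSO4·5H2O and sodium ascorbate. Inhibition is expressed as a percentage.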

[12] = Cytotoxicity against human MT4 cells assessed as reduction in cell viability incubated for 5 days by MTT assay; format: toxicity, cell-based; conditions: time 5 day
How it was run: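 Mock-infected MT-4 cultures were read by MTT for cell viability. CC50 is the concentration that reduces viability by 50%.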

inhibition [11]: < 85%
Structure (SMILES): Cc1cc(C)cc(S(=O)(=O)c2c(C(=O)NCc3cn(Cc4ccccc4Cl)nn3)[nH]c3ccc(Cl)cc23)c1

inhibition [11]: < 85%
Structure (SMILES): Cc1cc(C)cc(S(=O)(=O)c2c(C(=O)NCc3cn(Cc4ccc([N+](=O)[O-])cc4)nn3)[nH]c3ccc(Cl)cc23)c1

inhibition [11]: < 85%
Structure (SMILES): Cc1cc(C)cc(S(=O)(=O)c2c(C(=O)NCc3cn(Cc4ccc(Cl)cc4)nn3)[nH]c3ccc(Cl)cc23)c1

inhibition [11]: < 85%
Structure (SMILES): Cc1cc(C)cc(S(=O)(=O)c2c(C(=O)NCc3cn(Cc4ccc(C#N)cc4)nn3)[nH]c3ccc(Cl)cc23)c1

inhibition [11]: < 85%
Structure (SMILES): Cc1cc(C)cc(S(=O)(=O)c2c(C(=O)NCc3cn(CCc4ccsc4)nn3)[nH]c3ccc(Cl)cc23)c1

inhibition [11]: < 85%
Structure (SMILES): Cc1cc(C)cc(S(=O)(=O)c2c(C(=O)NCc3cn(Cc4ccc(C(N)=O)cc4)nn3)[nH]c3ccc(Cl)cc23)c1

inhibition [11]: < 85%
Structure (SMILES): Cc1cc(C)cc(S(=O)(=O)c2c(C(=O)NCc3cn(Cc4cccc(Cl)c4)nn3)[nH]c3ccc(Cl)cc23)c1

inhibition [11]: < 85%
Structure (SMILES): Cc1cc(C)cc(S(=O)(=O)c2c(C(=O)NCc3cn(Cc4ccccc4C)nn3)[nH]c3ccc(Cl)cc23)c1

Second part, the compound before the results:

Structure (SMILES): COC(=O)CCCn1cc(CNC(=O)c2[nH]c3ccc(Cl)cc3c2S(=O)(=O)c2cc(C)cc(C)c2)nn1
pEC50 [1]: 6.29 | pEC50 [2]: < 3.69 | pEC50 [3]: 7.30 | pEC50 [4]: 6.57 | pEC50 [5]: 5.04 | pEC50 [6]: 5.78 | selectivity ratio [7]: 5810 | pEC50 [8]: 7.46 | pEC50 [9]: 6.24 | pEC50 [10]: < 3.69 | inhibition [11]: > 85% | CC50 at 120 h [12]: 206 µM

Structure (SMILES): Cc1cc(C)cc(S(=O)(=O)c2c(C(=O)NCc3cn(-c4ccc5c(c4)OCO5)nn3)[nH]c3ccc(Cl)cc23)c1
inhibition [11]: < 85%

Structure (SMILES): Cc1cc(C)cc(S(=O)(=O)c2c(C(=O)NCc3cn(CC(=O)Nc4ccc(Br)cc4)nn3)[nH]c3ccc(Cl)cc23)c1
pEC50 [1]: 5.82 | pEC50 [2]: < 4.80 | pEC50 [3]: 6.82 | pEC50 [4]: 6.42 | pEC50 [5]: 5.39 | pEC50 [6]: 5.73 | selectivity ratio [7]: 231 | pEC50 [8]: 7.17 | pEC50 [9]: 6.27 | pEC50 [10]: < 4.80 | inhibition [11]: > 85% | CC50 at 120 h [12]: 15.8 µM

Structure (SMILES): Cc1cc(C)cc(S(=O)(=O)c2c(C(=O)NCc3cn(Cc4cccc([N+](=O)[O-])c4)nn3)[nH]c3ccc(Cl)cc23)c1
pEC50 [1]: 5.55 | pEC50 [2]: < 3.67 | pEC50 [3]: 5.89 | pEC50 [4]: 5.72 | pEC50 [5]: 3.82 | pEC50 [6]: 5.03 | selectivity ratio [7]: > 939 | pEC50 [8]: 6.64 | pEC50 [9]: 5.52 | pEC50 [10]: < 3.67 | inhibition [11]: > 85% | CC50 at 120 h [12]: > 216 µM

Structure (SMILES): Cc1ccnc2c1NC(=O)c1cccnc1N2C1CC1 [NEVIRAPINE]
pEC50 [5]: ≤ 5.11 | pEC50 [6]: ≤ 5.27 | selectivity ratio [7]: > 92 | pEC50 [10]: < 4.82 | CC50 at 120 h [12]: > 15 µM

Structure (SMILES): Cc1cc(C#N)cc(C)c1Oc1nc(Nc2ccc(C#N)cc2)nc(N)c1Br [ETRAVIRINE]
pEC50 [6]: 7.74 | selectivity ratio [7]: > 1640 | pEC50 [10]: 7.42 | CC50 at 120 h [12]: > 6.33 µM

Structure (SMILES): Cc1cc(C)cc(S(=O)(=O)c2c(C(=O)NCc3cn(CC(=O)N4CCOCC4)nn3)[nH]c3ccc(Cl)cc23)c1
inhibition [11]: < 85%

Structure (SMILES): Cc1cc(C)cc(S(=O)(=O)c2c(C(=O)NCc3cn(-c4ccc(C(=O)O)cc4Cl)nn3)[nH]c3ccc(Cl)cc23)c1
inhibition [11]: < 85%

Structure (SMILES): Cc1cc(C)cc(S(=O)(=O)c2c(C(=O)NCc3cn(Cc4ccc(S(N)(=O)=O)cc4)nn3)[nH]c3ccc(Cl)cc23)c1
inhibition [11]: < 85%

Structure (SMILES): Cc1cc(C)cc(S(=O)(=O)c2c(C(=O)NCc3cn(CC(=O)Nc4ccccc4)nn3)[nH]c3ccc(Cl)cc23)c1
inhibition [11]: < 85%

Structure (SMILES): COc1ccccc1Cn1cc(CNC(=O)c2[nH]c3ccc(Cl)cc3c2S(=O)(=O)c2cc(C)cc(C)c2)nn1
inhibition [11]: < 85%

Structure (SMILES): Cc1cc(C)cc(S(=O)(=O)c2c(C(=O)NCc3cn(CC(=O)Nc4ccc(S(C)(=O)=O)cc4)nn3)[nH]c3ccc(Cl)cc23)c1
inhibition [11]: < 85%
